From ChEMBL document CHEMBL3112519, “Degrasyn-like symmetrical compounds: possible therapeutic agents for multiple myeloma (MM-I)” (Bioorg Med Chem, 2014)
Active and inactive are the calls of the source. No cut-off for these calls is given here.

Tests used:
[1] = Cytotoxicity against human MM1S cells after 72 hrs by MTT assay; format: functional, cell-based; details: MM1.S
In short: (§1)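 Cells were grown in RPMI 1640 with 10% heat-inactivated FBS and 2 mM glutamine. Non-adherent cells were seeded at 20,000 per well and adherent cells at 5,000. Compounds were serially diluted in medium from a final top concentration of 10 μM (DMSO ≤0.1%), with vehicle controls, and incubated at 37 °C for 72 h. MTT was added for 2 h, then SDS/DMF lysis (pH 4.7) for 6 h, and OD570 was read. IC50 was taken from the concentration range.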

[2] = Cytotoxicity against human MM1S cells at 10 uM after 72 hrs by MTT assay; format: functional; details: MM1.S
In short: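 MM1.S cells were grown in RPMI 1640 with 10% heat-inactivated FBS and 2 mM glutamine and plated at 20,000 cells per well. They were exposed to a single 10 μM final concentration (DMSO ≤0.1%) or vehicle for 72 h at 37 °C. MTT was added for 2 h, followed by SDS/DMF lysis for 6 h and OD570 reading. Percent growth inhibition was calculated against vehicle.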

[3] = molecular target: Tyrosine-protein kinase JAK2 (Homo sapiens) (UniProt O60674); test: Inhibition of human JAK2 kinase at 10000 nM
K562 = test: Cytotoxicity against human K562 cells after 72 hrs by MTT assay; format: functional, cell-based; details: K562, 72 h; in short: as §1
A-375 = test: Cytotoxicity against human A375 cells after 72 hrs by MTT assay; format: functional, cell-based; details: A-375, 72 h; in short: as §1
Homo sapiens = organism: Homo sapiens; test: Inhibition of human Bcr-Abl kinase at 10000 nM
[4] = molecular target: Mast/stem cell growth factor receptor Kit (Homo sapiens) (UniProt P10721); test: Inhibition of human c-kit kinase at 10000 nM
[5] = Cytotoxicity against human Mino cells after 72 hrs by MTT assay; format: functional, cell-based; in short: as §1
[6] = molecular target: T1, Ubiquitin carboxyl-terminal hydrolase 9X (Homo sapiens, UniProt Q93008); test: Inhibition of Usp9x in human Z138 cells using HA-Ub vinyl-sulfone as substrate at 1.25 to 5 uM after 4 hrs by immunoblotting analysis; format: cell-based
[7] = molecular target: T1, Ubiquitin carboxyl-terminal hydrolase 9X; test: Inhibition of human recombinant N-terminal His6-Smt3-fusion-tagged Usp9x catalytic domain expressed in Escherichia coli using Ub-AMC as substrate incubated for 30 mins prior to substrate addition by fluorescence assay

T1 sequence (Q93008 whole entry, the tested form may be a part): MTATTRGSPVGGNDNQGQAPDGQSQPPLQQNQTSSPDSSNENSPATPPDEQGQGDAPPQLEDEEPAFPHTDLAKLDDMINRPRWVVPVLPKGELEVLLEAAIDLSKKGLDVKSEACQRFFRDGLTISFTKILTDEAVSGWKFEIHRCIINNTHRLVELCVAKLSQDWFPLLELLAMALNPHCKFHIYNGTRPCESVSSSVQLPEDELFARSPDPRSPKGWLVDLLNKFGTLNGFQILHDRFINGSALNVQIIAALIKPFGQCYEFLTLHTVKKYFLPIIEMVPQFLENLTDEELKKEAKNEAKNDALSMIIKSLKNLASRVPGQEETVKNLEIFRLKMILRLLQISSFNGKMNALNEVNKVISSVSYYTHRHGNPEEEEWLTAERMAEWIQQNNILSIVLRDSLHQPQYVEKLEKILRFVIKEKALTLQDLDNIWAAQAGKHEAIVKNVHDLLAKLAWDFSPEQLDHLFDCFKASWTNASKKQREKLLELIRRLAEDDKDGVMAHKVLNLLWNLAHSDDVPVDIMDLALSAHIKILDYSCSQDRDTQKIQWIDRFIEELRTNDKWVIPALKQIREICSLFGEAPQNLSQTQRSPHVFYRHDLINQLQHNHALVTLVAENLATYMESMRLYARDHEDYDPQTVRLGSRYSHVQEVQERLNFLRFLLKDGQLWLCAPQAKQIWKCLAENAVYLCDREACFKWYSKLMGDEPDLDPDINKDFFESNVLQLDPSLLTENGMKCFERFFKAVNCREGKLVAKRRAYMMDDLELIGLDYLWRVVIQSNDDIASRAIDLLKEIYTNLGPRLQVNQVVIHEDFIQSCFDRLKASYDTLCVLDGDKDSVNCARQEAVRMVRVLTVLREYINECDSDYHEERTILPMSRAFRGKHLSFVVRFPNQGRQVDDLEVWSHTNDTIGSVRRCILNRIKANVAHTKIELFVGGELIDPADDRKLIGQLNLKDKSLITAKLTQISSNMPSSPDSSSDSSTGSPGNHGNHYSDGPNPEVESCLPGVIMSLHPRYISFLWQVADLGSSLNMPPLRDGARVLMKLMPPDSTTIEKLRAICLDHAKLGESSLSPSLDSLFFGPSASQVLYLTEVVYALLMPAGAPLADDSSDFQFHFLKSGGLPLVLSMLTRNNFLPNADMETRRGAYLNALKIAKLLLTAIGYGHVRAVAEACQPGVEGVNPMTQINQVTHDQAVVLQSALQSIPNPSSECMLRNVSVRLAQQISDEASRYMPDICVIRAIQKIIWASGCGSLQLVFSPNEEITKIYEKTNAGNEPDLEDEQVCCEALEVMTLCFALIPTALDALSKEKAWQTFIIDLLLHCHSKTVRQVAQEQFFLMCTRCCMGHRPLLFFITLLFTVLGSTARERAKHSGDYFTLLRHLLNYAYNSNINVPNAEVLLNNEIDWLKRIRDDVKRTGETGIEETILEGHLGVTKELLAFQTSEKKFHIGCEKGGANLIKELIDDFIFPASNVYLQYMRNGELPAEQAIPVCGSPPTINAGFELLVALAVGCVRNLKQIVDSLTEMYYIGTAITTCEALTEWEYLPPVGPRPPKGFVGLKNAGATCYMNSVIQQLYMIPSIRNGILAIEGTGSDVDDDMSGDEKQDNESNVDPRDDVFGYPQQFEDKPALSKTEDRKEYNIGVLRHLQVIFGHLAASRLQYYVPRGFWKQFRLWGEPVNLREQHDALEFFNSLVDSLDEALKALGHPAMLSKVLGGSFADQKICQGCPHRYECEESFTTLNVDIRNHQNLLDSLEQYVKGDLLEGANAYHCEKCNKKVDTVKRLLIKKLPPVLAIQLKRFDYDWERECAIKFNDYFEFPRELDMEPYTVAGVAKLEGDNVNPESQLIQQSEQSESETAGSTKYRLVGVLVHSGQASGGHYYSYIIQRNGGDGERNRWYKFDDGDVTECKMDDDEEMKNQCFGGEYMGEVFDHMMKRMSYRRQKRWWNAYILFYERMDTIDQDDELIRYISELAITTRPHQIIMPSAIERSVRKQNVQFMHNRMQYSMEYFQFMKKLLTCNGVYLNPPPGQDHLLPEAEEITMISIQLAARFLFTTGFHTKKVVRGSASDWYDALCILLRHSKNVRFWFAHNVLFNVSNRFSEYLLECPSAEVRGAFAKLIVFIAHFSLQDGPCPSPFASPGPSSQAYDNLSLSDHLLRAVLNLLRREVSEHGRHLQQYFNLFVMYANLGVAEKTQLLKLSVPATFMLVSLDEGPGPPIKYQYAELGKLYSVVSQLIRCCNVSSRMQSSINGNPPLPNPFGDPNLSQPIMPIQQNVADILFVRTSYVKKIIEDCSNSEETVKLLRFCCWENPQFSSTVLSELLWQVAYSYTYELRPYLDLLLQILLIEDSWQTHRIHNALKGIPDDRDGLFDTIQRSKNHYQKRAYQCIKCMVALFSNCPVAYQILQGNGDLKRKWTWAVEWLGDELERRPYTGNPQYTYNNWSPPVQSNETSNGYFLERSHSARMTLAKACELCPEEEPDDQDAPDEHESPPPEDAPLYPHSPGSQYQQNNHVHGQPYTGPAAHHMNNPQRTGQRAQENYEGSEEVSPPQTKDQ
Chain of Mast/stem cell growth factor receptor Kit (Homo sapiens) (P10721 whole entry): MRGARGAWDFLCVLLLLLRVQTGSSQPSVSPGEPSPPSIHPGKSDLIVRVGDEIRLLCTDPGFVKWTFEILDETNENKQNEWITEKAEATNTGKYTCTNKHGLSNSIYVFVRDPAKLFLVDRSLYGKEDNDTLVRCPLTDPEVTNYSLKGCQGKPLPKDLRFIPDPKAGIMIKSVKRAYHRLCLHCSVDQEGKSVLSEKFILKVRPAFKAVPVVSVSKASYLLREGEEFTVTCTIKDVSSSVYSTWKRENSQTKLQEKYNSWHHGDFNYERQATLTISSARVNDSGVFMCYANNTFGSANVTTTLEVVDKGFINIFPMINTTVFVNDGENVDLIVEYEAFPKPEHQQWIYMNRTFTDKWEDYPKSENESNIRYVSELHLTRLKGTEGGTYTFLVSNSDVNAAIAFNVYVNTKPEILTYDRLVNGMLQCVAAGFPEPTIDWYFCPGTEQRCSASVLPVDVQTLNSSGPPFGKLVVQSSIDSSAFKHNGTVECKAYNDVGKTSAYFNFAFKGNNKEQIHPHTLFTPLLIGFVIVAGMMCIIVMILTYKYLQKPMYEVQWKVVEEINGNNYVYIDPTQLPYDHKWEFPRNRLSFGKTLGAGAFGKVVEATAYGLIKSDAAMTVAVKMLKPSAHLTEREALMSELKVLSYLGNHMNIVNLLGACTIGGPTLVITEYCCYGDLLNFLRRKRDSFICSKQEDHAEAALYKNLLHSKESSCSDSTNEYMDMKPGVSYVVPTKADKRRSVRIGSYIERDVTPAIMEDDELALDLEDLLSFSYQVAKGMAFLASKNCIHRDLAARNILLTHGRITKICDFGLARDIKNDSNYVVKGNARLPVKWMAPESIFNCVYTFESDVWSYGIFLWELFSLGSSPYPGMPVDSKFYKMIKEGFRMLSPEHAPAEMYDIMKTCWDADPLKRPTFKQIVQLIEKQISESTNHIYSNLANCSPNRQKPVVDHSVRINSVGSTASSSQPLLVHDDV
Chain of Tyrosine-protein kinase JAK2 (Homo sapiens) (O60674 whole entry): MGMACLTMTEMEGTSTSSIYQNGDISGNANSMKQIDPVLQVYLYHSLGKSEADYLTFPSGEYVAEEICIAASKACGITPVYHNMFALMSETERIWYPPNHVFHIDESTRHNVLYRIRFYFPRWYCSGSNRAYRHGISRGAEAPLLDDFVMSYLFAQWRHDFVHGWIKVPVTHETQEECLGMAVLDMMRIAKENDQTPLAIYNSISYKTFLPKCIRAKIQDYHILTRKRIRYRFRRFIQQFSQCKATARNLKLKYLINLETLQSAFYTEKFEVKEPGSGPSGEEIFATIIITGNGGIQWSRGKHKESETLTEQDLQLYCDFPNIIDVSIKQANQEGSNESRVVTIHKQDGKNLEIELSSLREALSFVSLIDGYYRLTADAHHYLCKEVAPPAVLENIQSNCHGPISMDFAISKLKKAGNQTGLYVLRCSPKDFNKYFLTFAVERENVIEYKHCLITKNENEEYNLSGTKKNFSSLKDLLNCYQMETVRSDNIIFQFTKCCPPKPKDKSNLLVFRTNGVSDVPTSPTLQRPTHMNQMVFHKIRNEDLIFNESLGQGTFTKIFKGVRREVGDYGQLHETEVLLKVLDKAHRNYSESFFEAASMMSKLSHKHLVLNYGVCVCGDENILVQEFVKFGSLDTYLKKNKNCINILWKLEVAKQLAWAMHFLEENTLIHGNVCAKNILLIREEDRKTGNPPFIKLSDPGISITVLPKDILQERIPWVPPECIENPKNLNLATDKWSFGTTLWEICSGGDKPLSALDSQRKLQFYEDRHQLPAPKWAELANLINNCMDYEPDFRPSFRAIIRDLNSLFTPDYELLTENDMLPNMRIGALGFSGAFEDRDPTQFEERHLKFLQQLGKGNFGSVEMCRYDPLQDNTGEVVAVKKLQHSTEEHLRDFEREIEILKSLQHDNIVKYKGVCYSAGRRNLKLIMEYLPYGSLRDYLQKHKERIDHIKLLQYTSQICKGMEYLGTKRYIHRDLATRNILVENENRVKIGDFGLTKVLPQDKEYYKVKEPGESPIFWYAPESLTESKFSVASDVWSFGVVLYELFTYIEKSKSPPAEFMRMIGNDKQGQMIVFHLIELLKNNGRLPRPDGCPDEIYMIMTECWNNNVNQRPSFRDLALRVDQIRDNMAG

SMILES | IC50 [1] [nM] | other results
N#C/C(=C/c1cc(-c2ccccc2)cs1)C(=O)NCc1cccc(CNC(=O)/C(C#N)=C\c2cc(-c3ccccc3)cs2)c1 | > 5000 | –
Cc1ccc(Cl)c(C=C(C#N)C(=O)NCc2cccc(CNC(=O)C(C#N)=Cc3c(Cl)ccc(C)c3F)c2)c1F | 600 | –
N#C/C(=C/c1cc(Cl)c(Cl)cn1)C(=O)NCc1cccc(CNC(=O)/C(C#N)=C\c2cc(Cl)c(Cl)cn2)c1 | 1250 | –
CCC[C@H](NC(=O)/C(C#N)=C/c1cccc(/C=C(\C#N)C(=O)N[C@@H](CCC)c2ccccc2)c1)c1ccccc1 | 600 | –
C[C@H](NC(=O)/C(C#N)=C/c1cccnc1)c1ccccc1 | – | inhibition at 10 µM [2]: 44%
N#C/C(=C/c1cccc(Br)n1)C(=O)NCc1cccc(CNC(=O)/C(C#N)=C\c2cccc(Br)n2)c1 | 240 | inhibition [3]: inactive; IC50 (K562): 400 nM; IC50 (A-375): 600 nM; inhibition (Homo sapiens): inactive; inhibition [4]: inactive; IC50 [5]: 200 nM
C[C@H](NC(=O)/C(C#N)=C/c1ccc(C(F)(F)F)cc1)c1ccccc1 | – | inhibition at 10 µM [2]: 63%
CCC[C@H](NC(=O)/C(C#N)=C/c1cccc(/C=C(\C#N)C(=O)N[C@@H](CCC)c2ccccc2)n1)c1ccccc1 | 1200 | –
C[C@H](NC(=O)/C(C#N)=C/c1cccc(/C=C(\C#N)C(=O)N[C@@H](C)c2ccccc2)n1)c1ccccc1 | 1280 | –
N#C/C(=C\c1ccc(/C=C(\C#N)C(=O)N[C@@H](CO)c2ccccc2)cc1)C(=O)N[C@@H](CO)c1ccccc1 | 2000 | –
CC[C@H](NC(=O)/C(C#N)=C/c1cccc(/C=C(\C#N)C(=O)N[C@@H](CC)c2ccccc2)c1)c1ccccc1 | 800 | –
COC(=O)c1ccc(/C=C(\C#N)C(=O)N[C@@H](C)c2ccccc2)cc1 | – | inhibition at 10 µM [2]: 67%
N#C/C(=C/c1ccc(-c2cccs2)s1)C(=O)NCc1cccc(CNC(=O)/C(C#N)=C\c2ccc(-c3cccs3)s2)c1 | > 5000 | –
COc1cccc(/C=C(/C#N)C(=O)NCc2cccc(CNC(=O)/C(C#N)=C\c3cccc(OC)n3)c2)n1 | > 5000 | –
CCCCOc1ccc(/C=C(\C#N)C(=O)N[C@@H](C)c2ccccc2)cc1 | – | inhibition at 10 µM [2]: 31%
N#C/C(=C/c1ccc(N2CCCCC2)cc1)C(=O)NCc1cccc(CNC(=O)/C(C#N)=C\c2ccc(N3CCCCC3)cc2)c1 | > 5000 | –
C[C@H](NC(=O)/C(C#N)=C/c1ccc(-c2ccccc2)cc1)c1ccccc1 | – | inhibition at 10 µM [2]: 49%
N#C/C(=C/c1ccc2[nH]ccc2c1)C(=O)NCc1cccc(CNC(=O)/C(C#N)=C\c2ccc3[nH]ccc3c2)c1 | > 5000 | –
CCC[C@H](NC(=O)/C(C#N)=C/c1cccc(Br)n1)c1ccccc1 | 1200 | inhibition [6]: Active; IC50 (K562): 2400 nM; IC50 (A-375): 1700 nM; IC50 [7]: 5900 nM; inhibition at 10 µM [2]: 97%; IC50 [5]: 800 nM
C[C@H](NC(=O)/C(C#N)=C/c1cc(/C=C(\C#N)C(=O)N[C@@H](C)c2ccccc2)cc(/C=C(\C#N)C(=O)N[C@@H](C)c2ccccc2)c1)c1ccccc1 | 700 | –

SMILES | IC50 [1] [nM] | other results
CC(C)c1ccc(/C=C(\C#N)C(=O)NCc2ccc(Cl)cc2)cc1 | – | inhibition at 10 µM [2]: 21%
N#C/C(=C\c1cccc(/C=C(\C#N)C(=O)N[C@@H](Cc2ccccc2)c2ccccc2)c1)C(=O)N[C@@H](Cc1ccccc1)c1ccccc1 | 620 | –
N#C/C(=C\c1cccc(/C=C(\C#N)C(=O)N[C@@H](CO)c2ccccc2)n1)C(=O)N[C@@H](CO)c1ccccc1 | > 2000 | –
COc1ccc(C(CC2CC2)NC(=O)/C(C#N)=C/c2cccc(/C=C(\C#N)C(=O)NC(CC3CC3)c3ccc(OC)cc3)c2)cc1 (racemic) | 1200 | –
C[C@H](NC(=O)/C(C#N)=C/c1cccs1)c1ccccc1 | – | inhibition at 10 µM [2]: 14%
CCCCCCOc1ccc(/C=C(/C#N)C(=O)NCc2cccc(CNC(=O)/C(C#N)=C\c3ccc(OCCCCCC)cc3)c2)cc1 | 5000 | –
C[C@H](NC(=O)/C(C#N)=C/c1ccc(/C=C(\C#N)C(=O)N[C@@H](C)c2ccccc2)cc1)c1ccccc1 | > 5000 | –
COc1ccc([C@H](C)NC(=O)/C(C#N)=C/c2cccc(/C=C(\C#N)C(=O)N[C@@H](C)c3ccc(OC)cc3)c2)cc1 | 1000 | –
N#C/C(=C\C=C\c1ccc(O)c(O)c1)C(=O)NCc1cccc(CNC(=O)/C(C#N)=C/C=C/c2ccc(O)c(O)c2)c1 | > 5000 | –
C[C@H](NC(=O)/C(C#N)=C/c1cccc(/C=C(\C#N)C(=O)N[C@@H](C)c2ccccc2)c1)c1ccccc1 | 400 | IC50 (K562): 600 nM; IC50 (A-375): 800 nM; inhibition at 10 µM [2]: 100%; IC50 [5]: 400 nM
N#C/C(=C/c1ccc(O)c(Br)c1)C(=O)NCc1cccc(CNC(=O)/C(C#N)=C\c2ccc(O)c(Br)c2)c1 | > 10000 | –
N#C/C(=C/c1c[nH]c2ccccc12)C(=O)NCc1cccc(CNC(=O)/C(C#N)=C\c2c[nH]c3ccccc23)c1 | > 5000 | –
N#C/C(=C/c1csc2ccccc12)C(=O)NCc1cccc(CNC(=O)/C(C#N)=C\c2csc3ccccc23)c1 | > 5000 | –
C[C@H](NC(=O)/C(C#N)=C/c1ccc(/C=C(\C#N)C(=O)N[C@@H](C)c2ccccc2Cl)cc1)c1ccccc1Cl | > 5000 | –
N#C/C(=C/c1ccc([N+](=O)[O-])c(O)c1)C(=O)NCc1cccc(CNC(=O)/C(C#N)=C\c2ccc([N+](=O)[O-])c(O)c2)c1 | 700 | –
N#C/C(=C\c1ccccc1)C(=O)N1CCC(C(c2ccccc2)c2ccccc2)CC1 | – | inhibition at 10 µM [2]: 14%
N#C/C(=C/c1cnc[nH]1)C(=O)NCc1cccc(CNC(=O)/C(C#N)=C\c2cnc[nH]2)c1 | > 5000 | –
N#C/C(=C\c1cccc(/C=C(\C#N)C(=O)N[C@@H](CO)c2ccccc2)c1)C(=O)N[C@@H](CO)c1ccccc1 | > 2000 | –
COc1ccc(/C=C(/C#N)C(=O)NCc2cccc(CNC(=O)/C(C#N)=C\c3ccc(OC)c(OC)c3)c2)cc1OC | 2000 | –
